From ChEMBL document CHEMBL5154784, “Design, Synthesis, Biological Evaluation, and Computational Studies of Novel Ureidopropanamides as Formyl Peptide Receptor 2 (FPR2) Agonists to Target the Resolution of Inflammation in Central Nervous System Disorders” (J Med Chem, 2022)
pEC50, pIC50: −log10 of the molar value.

Columns and labels:
[1] = Cytotoxicity against mouse N9 cells assessed as reduction in cell viability incubated for 48 hrs by MTT assay; type: toxicity, cell-based
How it was run: (§1)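 MTT 0.5 mg/mL added for 3–4 h at 37 °C, formazan dissolved in DMSO/EtOH 1:1, absorbance read at 570 and 630 nm. Mean ± SD from at least two to three experiments in triplicate.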

[2] = target: T1, N-formyl peptide receptor 2 (Homo sapiens) (UniProt P25090); test: Agonist activity at human FPR2 transfected in HL-60 cells assessed as induction of intracellular calcium ions mobilization using WKYMVM as substrate preincubated for 10 mins followed by substrate addition and measured every 5 seconds for 240 secs by Fluo-4-AM dye based fluorescent assay relative to control; type: functional, cell-based; conditions: filed as agonist
T1 sequence (whole entry): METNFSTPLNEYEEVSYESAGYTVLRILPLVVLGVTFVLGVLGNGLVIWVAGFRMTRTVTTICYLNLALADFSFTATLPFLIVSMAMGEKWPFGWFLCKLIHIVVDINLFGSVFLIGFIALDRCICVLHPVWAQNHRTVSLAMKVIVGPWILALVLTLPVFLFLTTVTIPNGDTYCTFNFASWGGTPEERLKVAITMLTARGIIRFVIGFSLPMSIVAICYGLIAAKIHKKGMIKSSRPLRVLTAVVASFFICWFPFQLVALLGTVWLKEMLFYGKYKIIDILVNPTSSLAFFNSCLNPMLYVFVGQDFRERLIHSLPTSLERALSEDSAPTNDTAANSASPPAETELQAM

[3] = Metabolic stability in rat liver microsomes assessed as compound remaining at 10 uM preincubated for 10 mins followed by NADPH addition and measured after 30 mins by HPLC analysis; type: ADME, Microsome; conditions: time 40 min, read-out: Stability
How it was run: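 Rat liver microsomes (1.0 mg/mL protein), compound 10 μM final in 100 mM potassium phosphate pH 7.4, pre-incubated 10 min at 37 °C, then NADPH regenerating system added. After 30 min, % parent remaining by HPLC-DAD (C18, MeOH/H2O 80:20) versus incubation without NADPH system.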

[4] = target: T2, N-formyl peptide receptor 2 (Homo sapiens, UniProt P25090); test: Agonist activity at human FPR2 transfected in human HL-60 cells assessed as increase in calcium mobilization measured every 5 seconds for 240 secs by Fluo-4-AM dye based fluorescence assay; type: functional, cell-based
T2 sequence (P25090 whole entry): T1 sequence (whole entry)

[5] = target: T2, N-formyl peptide receptor 2; test: Antagonist activity at human FPR2 transfected in human HL-60 cells assessed as inhibition of WKYMVM-induced intracellular calcium mobilization preincubated for 10 mins followed by WKYMVM addition measured every 5 seconds for 240 secs by Fluo-4-AM dye based fluorescence assay; type: functional, cell-based
How it was run: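 Fluo-4-loaded FPR2-HL60 cells pre-incubated 10 min with compound (1% DMSO final), then challenged with 5 nM WKYMVM. Maximum change over baseline taken as response. IC50 by four-parameter logistic regression of at least 5–6 point curves.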

[6] = Cytotoxicity against mouse N9 cells assessed as reduction in cell viability at 1 to 100 uM incubated for 48 hrs by MTT assay relative to control; type: toxicity, cell-based; conditions: n9, 48 h, dose 1-100 µM; how it was run: as §1
fMet-Leu-Phe receptor [7] = target: T3, fMet-Leu-Phe receptor (Homo sapiens, UniProt P21462); test: Agonist activity at human FPR1 transfected in human HL-60 cells assessed as increase in calcium mobilization measured every 5 seconds for 240 secs by Fluo-4-AM dye based fluorescence assay; type: functional, cell-based
T3 sequence (P21462 whole entry): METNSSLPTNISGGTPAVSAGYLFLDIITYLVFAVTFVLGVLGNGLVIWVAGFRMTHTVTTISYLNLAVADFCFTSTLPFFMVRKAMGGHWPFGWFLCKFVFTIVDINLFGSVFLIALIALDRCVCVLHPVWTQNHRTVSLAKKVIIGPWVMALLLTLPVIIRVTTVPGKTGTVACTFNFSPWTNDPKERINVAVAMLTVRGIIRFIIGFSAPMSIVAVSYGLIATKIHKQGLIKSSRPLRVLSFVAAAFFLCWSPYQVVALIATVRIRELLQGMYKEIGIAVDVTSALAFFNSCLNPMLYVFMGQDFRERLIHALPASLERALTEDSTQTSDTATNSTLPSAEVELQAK

fMet-Leu-Phe receptor [8] = target: T3, fMet-Leu-Phe receptor; test: Antagonist activity at human FPR1 transfected in human HL-60 cells assessed as inhibition of fMLF-induced intracellular calcium mobilization preincubated for 10 mins followed by fMLF addition and measured every 5 seconds for 240 secs by Fluo-4-AM dye based fluorescence assay; type: functional, cell-based
[9] = AUC (infinity) in CD-1 mouse at 1 mg/kg, iv measured upto 4 hrs by UPLC analysis; type: ADME, organism-based; parameters: time < 4 hrs, dose 1 mg/kg, route iv; conditions: in vivo
How it was run: (§2)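 Male CD-1 mice (25–30 g) dosed i.v. 1 mg/kg or i.p. 10 mg/kg in 5% DMSO/10% solutol HS 15/85% sterile water, n = 3 per time point. Cardiac-puncture blood under isoflurane: i.v. 0.083–8 h, i.p. 0.25–24 h. K2EDTA plasma, protein precipitation with acetonitrile (rolipram internal standard), UPLC on C18 column.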

[10] = Drug concentration in CD-1 mouse brain at 10 mg/kg, ip measured after 2 hrs by UPLC analysis; type: ADME, organism-based; conditions: read-out: Ct
How it was run: (§3)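 Male CD-1 mice (25–30 g) given 10 mg/kg i.p. in 5% DMSO/10% solutol HS 15/85% water, n = 3 per time point. Brains taken after decapitation under anesthesia, homogenized in four volumes 0.1 N HEPES. Plasma drawn by cardiac puncture. Acetonitrile precipitation with rolipram internal standard, UPLC quantification. Brain-to-plasma ratio taken from paired brain and plasma levels.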

[11] = Cmax in CD-1 mouse at 10 mg/kg, ip measured after 30 mins by UPLC analysis; type: ADME, organism-based; parameters: time 30 min, dose 10 mg/kg, route ip; conditions: in vivo, 0.5 h; how it was run: as §2
[12] = AUC (infinity) in CD-1 mouse at 10 mg/kg, ip measured after 30 mins by UPLC analysis; type: ADME, organism-based; parameters: time 30 min, dose 10 mg/kg, route ip; conditions: in vivo, 0.5 h; how it was run: as §2
[13] = Cmax in CD-1 mouse at 1 mg/kg, iv measured after 5 mins by UPLC analysis; type: ADME, organism-based; parameters: time 5 min, dose 1 mg/kg, route iv; conditions: in vivo; how it was run: as §2
[14] = Tlast in CD-1 mouse at 10 mg/kg, ip by UPLC analysis; type: ADME, organism-based; conditions: in vivo; how it was run: as §2
[15] = Neurotoxicity against Sprague-Dawley rat primary microglial cells assessed as reduction in cell viability by measuring LDH release at 0.1 uM incubated for 24 hrs by LDH assay; type: toxicity, cell-based; conditions: microglia
How it was run: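 Sprague–Dawley rat neonatal cortical microglia (>95% Iba-1+), switched to 1% FBS medium 1 h before treatment. Compound 0.1 μM for 1 h, then LPS 100 ng/mL for 24 h; WRW4 10 μM given 30 min before in some sets, 0.1% vehicle. Supernatant LDH read at 540 nm, % of vehicle controls, mean ± SEM.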

[16] = Clast in CD-1 mouse at 1 mg/kg, iv measured upto 4 hrs by UPLC analysis; type: ADME, organism-based; conditions: in vivo, read-out: Clast; how it was run: as §2
[17] = Drug concentration in CD-1 mouse brain at 10 mg/kg, ip measured after 8 hrs by UPLC analysis; type: ADME, organism-based; conditions: read-out: Ct; how it was run: as §3
[18] = Cytotoxicity against mouse N9 cells assessed as reduction in cell viability by measuring LDH release at 0.5 to 5 uM incubated for 24 hrs by LDH assay; type: toxicity, cell-based; conditions: n9, 24 h, dose 0.5-5 µM
How it was run: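 N9 cells (2 × 10^4/well) given compound at 0.5 or 5 μM, alone or with LPS (E. coli O111:B4, 100 ng/mL) added 30 min later, for 24 h at 37 °C. Released LDH measured in supernatant (30 min, room temperature, 490/630 nm). Expressed as % of untreated cells, mean ± SEM, at least three experiments in triplicate.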

[19] = Antiinflammatory activity against Sprague-Dawley rat primary microglial cells assessed as reduction in IL-1beta expression at 0.1 uM incubated for 1 hr by ELISA method (reference value: 100 +/- 13 %); type: functional, Microglia; parameters: scale not given: the % may be the effect or the level left
[20] = Antiinflammatory activity against Sprague-Dawley rat primary microglial cells assessed as reduction in IL-6 expression at 0.1 uM incubated for 1 hr by ELISA method (reference value: 100 +/- 2.16 %); type: functional, Microglia; parameters: scale not given: the % may be the effect or the level left
Microglia = test: Anti-inflammatory activity against Sprague-Dawley rat primary microglial cells assessed as reduction in IL-10 expression at 0.1 uM incubated for 1 hr by ELISA method (reference value: 100 +/- 3.9 %); type: functional; parameters: scale not given: the % may be the effect or the level left
[21] = Antiinflammatory activity against Sprague-Dawley rat primary microglial cells assessed as reduction in TNF-alpha expression at 0.1 uM incubated for 1 hr by ELISA method (reference value: 100 +/- […]); type: functional, Microglia; parameters: scale not given: the % may be the effect or the level left

| Molecule | Efficacy [2] | remaining at 0.5 h, 10 µM [3] | pEC50 [4] | pIC50 [5] | pEC50 (fMet-Leu-Phe receptor [7]) | pIC50 (fMet-Leu-Phe receptor [8]) | EC50 at 48 h [1] | Activity [6] | Activity [18] | also measured |
| --- | --- | --- | --- | --- | --- | --- | --- | --- | --- | --- |
| N#Cc1ccc(C[C@H](NC(=O)Nc2ccc(F)cc2)C(=O)N2CCC(F)(F)CC2)cc1 | 80% | 67% | 4.71 | 4.52 |  |  | > 100 µM | 9% |  |  |
| N#Cc1ccc(C[C@H](NC(=O)Nc2ccc(F)cc2)C(=O)N2CCc3ccc(F)cc32)cc1 |  |  |  |  |  |  |  |  | Non-Toxic | AUC [9]: 613 ng·h/mL; concentration at 2 h [10]: 37 ng/g; Cmax [11]: 192 ng/mL; AUC [12]: 731 ng·h/mL; Cmax [13]: 1380 ng/mL; Tlast [14]: 8 h; Activity [15]: Non-Toxic; concentration at 4 h [16]: 14.1 ng/mL; concentration at 8 h [17]: 15.7 ng/g |
| N#Cc1ccc(C[C@@H](NC(=O)Nc2ccc(F)cc2)C(=O)N2CCC(F)(F)CC2)cc1 |  | 62% |  |  |  |  | > 100 µM | 40% |  |  |
| N#Cc1ccc(C[C@H](NC(=O)Nc2ccc(F)cc2)C(=O)N2CCCc3ccccc32)cc1 | 120% | 10% | 6.57 | 7.89 | 5.92 | 4.62 | 14.7 µM |  | Toxic |  |
| H-WRWWWW-NH2 |  |  |  |  |  |  |  |  |  | Activity [19]: 103%; Activity [20]: 108%; Activity (Microglia): 103%; Activity [21]: 121% |
| N#Cc1ccc(C[C@H](NC(=O)Nc2ccc(F)cc2)C(=O)N2CCc3ccccc32)cc1 |  | 22% | 7.59 | 8.00 |  |  |  |  | Non-Toxic | Activity [15]: Non-Toxic |

Continued, in another order:

| Efficacy [2] | remaining at 0.5 h, 10 µM [3] | pEC50 [4] | pIC50 [5] | pEC50 (fMet-Leu-Phe receptor [7]) | pIC50 (fMet-Leu-Phe receptor [8]) | Molecule | EC50 at 48 h [1] | Activity [6] | Activity [18] | also measured |
| --- | --- | --- | --- | --- | --- | --- | --- | --- | --- | --- |
| 100% |  | 5.51 | 5.19 | 4.82 | 4.47 | N#Cc1ccc(C[C@H](NC(=O)Nc2ccc(F)cc2)C(=O)N2CCCC2)cc1 | > 100 µM | 55% |  |  |
| 105% | 85% | 6.77 | 6.46 | 6.11 | 5.46 | N#Cc1ccc(C[C@H](NC(=O)Nc2ccc(F)cc2)C(=O)NC2CCCCNC2=O)cc1 (stereo partly drawn) | > 100 µM | 53% | Non-Toxic |  |
| 140% | 78% | 6.00 | 5.42 | 5.38 | 4.39 | N#Cc1ccc(C[C@@H](NC(=O)Nc2ccc(F)cc2)C(=O)NC2CCCCNC2=O)cc1 (stereo partly drawn) | > 100 µM | 36% |  |  |
| 105% | 61% | 5.28 | 4.78 | 4.58 | 4.36 | N#Cc1ccc(C[C@@H](NC(=O)Nc2ccc(F)cc2)C(=O)N2CCCC2)cc1 | > 100 µM | 59% |  |  |
